According to ChEMBL document CHEMBL1155234, “Dialkylamino and nitrogen heterocyclic analogues of hexadecylphosphocholine and cetyltrimetylammonium bromide: effect of phosphate group and environment of the ammonium cation on their biological activity” (Eur J Med Chem, 2009):
Values after ≈ are worked out from the molar mass of the structure shown.

Legend:
Acanthamoeba lugdunensis = experiment: Trophocidal activity against Acanthamoeba lugdunensis assessed as viability for 14 days by trypan blue exclusion assay; format: functional
Method in brief: (§1)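 Trophozoites were grown axenically in PYG medium and seeded at 2×10^5 cells ml⁻¹ (100 µl), then mixed with compound in PYG at 37 °C. APCs were tested at 25–800 µM (six levels) and QUATs at 7.25–100 µM (five levels). Viability was scored by trypan blue exclusion. Eradication was confirmed by transfer to fresh PYG with growth monitored for 14 days. MTC was the lowest concentration giving 100% eradication.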

[1] = Toxicity in human erythrocytes assessed as hemolysis after 1 hr; format: cell-based, Erythrocyte
Method in brief: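 Citrated human blood erythrocytes were washed three times in Ca/Mg-free PBS (2000g, 10 min) and resuspended in glucose-containing phosphate buffer, pH 7.4. They were diluted 1:10 into compound-containing buffer to a final 6.7–6.8×10^7 cells ml⁻¹ and incubated 1 h at 37 °C with shaking. After centrifugation, supernatant absorbance at 542 nm was compared with fully lysed controls (CTAB).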

Jurkat = experiment: Cytotoxicity against human Jurkat cells after 72 hrs by MTT assay; format: functional, cell-based
Method in brief: (§2)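 MTT end-point assay. Cells were exposed to compound at 1×10^-4 to 1×10^-8 mol l⁻¹ final for 72 h. Seeding was 3×10^3 cells ml⁻¹ for A-549, MCF-7 and MDA-MB-231; 5×10^3 for HeLa; 1×10^4 for Jurkat and CCRF-CEM. Media were DMEM/10% FCS (A-549, MCF-7, MDA-MB-231) or RPMI-HEPES/10% FCS (others). Formazan was dissolved in SDS for 12 h and read at 540 nm against untreated control, in triplicate. IC50 was curve-fitted.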

Candida albicans = experiment: Antifungal activity against Candida albicans CCM 8186 assessed as inhibition of colony formation after 24 hrs; format: functional
Method in brief: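 C. albicans came from 24-h Sabouraud agar cultures and was suspended at 5×10^5 cells ml⁻¹ in physiological solution pH 7.2, adjusted to A540 = 0.35. It was mixed with aqueous compound and double-concentrated Sabouraud medium and incubated 24 h at 37 °C. Each well was then subcultured on Sabouraud agar for 24 h at 37 °C. MFC was the lowest concentration giving no colonies.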

A549 = experiment: Cytotoxicity against human A549 cells after 72 hrs by MTT assay; format: functional, cell-based; settings: A549, 72 h; method in brief: as §2
HeLa = experiment: Cytotoxicity against human HeLa cells after 72 hrs by MTT assay; format: functional, cell-based; method in brief: as §2
MCF7 = experiment: Cytotoxicity against human MCF7 cells after 72 hrs by MTT assay; format: functional, cell-based; settings: MCF7, 72 h; method in brief: as §2
MDA-MB-231 = experiment: Cytotoxicity against human MDA-MB-231 cells after 72 hrs by MTT assay; format: functional, cell-based; settings: MDA-MB-231, 72 h; method in brief: as §2
CCRF-CEM = experiment: Cytotoxicity against human CCRF-CEM cells after 72 hrs by MTT assay; format: functional, cell-based; method in brief: as §2
Acanthamoeba polyphaga = experiment: Trophocidal activity against Acanthamoeba polyphaga 5SU assessed as viability for 14 days by trypan blue exclusion assay; format: functional; method in brief: as §1
Acanthamoeba lenticulata = experiment: Trophocidal activity against Acanthamoeba lenticulata 72/2 assessed as viability for 14 days by trypan blue exclusion assay; format: functional; method in brief: as §1
Acanthamoeba castellanii = experiment: Trophocidal activity against Acanthamoeba castellanii 1BU assessed as viability for 14 days by trypan blue exclusion assay; format: functional; method in brief: as §1

| Molecule | MTC (Acanthamoeba lugdunensis) [µM] | EC50 at 1 hr [1] [µM] | IC50 (Jurkat) [µM] | MFC (Candida albicans; CCM 8186, 24 h) [µM] | IC50 (A549) [µM] | IC50 (HeLa) [µM] | IC50 (MCF7) [µM] | IC50 (MDA-MB-231) [µM] | IC50 (CCRF-CEM) [µM] | MTC (Acanthamoeba polyphaga) [µM] | MTC (Acanthamoeba lenticulata) [µM] | MTC (Acanthamoeba castellanii) [µM] | MFC (Candida albicans) [µM] |
| --- | --- | --- | --- | --- | --- | --- | --- | --- | --- | --- | --- | --- | --- |
| CCCCCCCCCCCCCCCC[N+](C)(CCCC)CCCC.[Br-] | 25 | 25 | 0.76 | 9 | 0.64 | 0.9 | 0.68 | 2.55 | 0.91 |  |  |  |  |
| CCCCCCCCCCCCCCCCOP(=O)([O-])OCC[N+](C)(C)C [MILTEFOSINE] | 400 | 30 | 10 | 4 (≈ 1.63 µg/mL) | 44.7 | 41.6 | 39.2 | 37.6 | 13.5 | 31.25 | 20 | 31.25 |  |
| CCCCCCCCCCCCCCCCOP(=O)([O-])OCC[N+]1(C)CCOCC1 | 200 | 30 | 7.7 | 8 (≈ 3.6 µg/mL) | 42 | 21.7 | 22.4 | 11.4 | 8.25 |  |  |  |  |
| CCCCCCCCCCCCCCCC[N+]1(C)CCCCCCC1.[Br-] | 12.5 | 30 | 0.78 | 9 | 0.85 | 1.43 | 0.94 | 4.12 | 1 |  |  |  |  |
| CCCCCCCCCCCCCCCCOP(=O)([O-])OCC[N+](C)(CCC)CCC | 400 | 30 | 28.6 | 16 (≈ 7.42 µg/mL) | 55 | 55 | 50.6 | 40.6 | 19.2 |  |  |  |  |
| CCCCCCCCCCCCCCCCOP(=O)([O-])OCC[N+](C)(CC)CC | 200 | 30 | 19.6 | 4 (≈ 1.74 µg/mL) | 59.4 | 49.4 | 53.7 | 34.4 | 9 |  |  |  |  |
| Cetyltrimethylammonium bromide | 25 |  |  |  |  |  |  |  |  |  |  |  | 21 |
| CCCCCCCCCCCCCCCCOP(=O)([O-])OCC[N+]1(C)CCCCC1 | 200 | 25 | 14 | 8 (≈ 3.58 µg/mL) | > 100 | 57.2 | 54.8 | 51.7 | 11.2 |  |  |  |  |
| CCCCCCCCCCCCCCCC[N+]1(C)CCOCC1.[Br-] | 50 | 45 | 3.57 | 24 | 0.87 | 5.61 | 0.89 | 5.75 | 4.16 |  |  |  |  |
| CCCCCCCCCCCCCCCC[N+]1(C)CCCCCC1.[Br-] | 12.5 | 35 | 0.8 | 9 | 0.67 | 1.82 | 0.72 | 2.84 | 1 |  |  |  |  |
| CCCCCCCCCCCCCCCC[N+]1(C)CCCCC1.[Br-] | 12.5 | 35 | 0.72 | 10 | 0.63 | 1.47 | 0.59 | 3.86 | 0.92 |  |  |  |  |
| CCCCCCCCCCCCCCCC[N+](C)(CCC)CCC.[Br-] | 25 | 30 | 0.85 | 19 | 0.75 | 1.68 | 0.8 | 4.27 | 1.96 |  |  |  |  |
| CCCCCCCCCCCCCCCCOP(=O)([O-])OCC[N+]1(C)CCCCCC1 | 50 | 25 | 18.2 | 8 (≈ 3.69 µg/mL) | 55.1 | 53.1 | 51.5 | 49.8 | 9.8 |  |  |  |  |
| CCCCCCCCCCCCCCCC[N+](C)(CC)CC.[Br-] | 25 | 40 | 0.8 | 10 | 0.62 | 1.38 | 0.65 | 4.9 | 2.1 |  |  |  |  |
| CCCCCCCCCCCCCCCCOP(=O)([O-])OCC[N+]1(C)CCCC1 | 200 | 30 | 10 | 8 (≈ 3.47 µg/mL) | 53.2 | 46.2 | 39.3 | 37.9 | 9.3 |  |  |  |  |
| CCCCCCCCCCCCCCCC[N+]1(C)CCCC1.[Br-] | 12.5 | 35 | 0.82 | 10 | 0.53 | 2.29 | 0.62 | 3.8 | 1.35 |  |  |  |  |
| CCCCCCCCCCCCCCCCOP(=O)([O-])OCC[N+]1(C)CCCCCCC1 | 50 | 30 | 38.6 | 8 (≈ 3.81 µg/mL) | 55 | 55 | 53.3 | 45.6 | 43.8 |  |  |  |  |
